Screens from PubChem.
XiGFP reactiv – reactivates the inactive X chromosome in mouse fibroblasts. XiGFP mouse fibroblasts, % GFP-positive cells imaging, 3 d; cells co-treated with 5-aza-dC sensitizer; scaled so ellipticine positive control = 100%. activation, % at 7.58 µM. 360,000 tested, 0.055% active;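 active = mean normalized replicate activation at least 10% and every replicate at or above 10%; inconclusive = only one of the two criteria met; inactive = mean below 10% and not all replicates reach 10%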
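assay system = SV40-immortalized XiGFP fibroblast cells, line 68-5-11 | buffer or medium = DMEM plus 5-aza-dC sensitizer | doses = single-point pinned compound dosing | times = 3-day compound exposure, then 15 min fixation at room temperature | benchmarks = positive control ellipticine, 6 µM final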
TROY signal inh – inhibitors of TROY-dependent NF-kB signaling. Q293 LMP1-TROYcd NF-kB luciferase reporter, 4 h. inhibition, % at 10 µM. 360,000 tested, 0.98% active. AID 1347056;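 active = compounds whose plate-normalised and pattern-corrected inhibition of the luciferase reporter signal at the single screening dose is 50% or more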
TWEAK-Fn14 inh – TWEAK-Fn14 signaling inhibition. TWEAK-stimulated Fn14 reporter cells, luciferase luminescence, 8 h. inhibition, % at 10 µM. 360,000 tested, 2% active; in the data active = inhibition above about 50%
LGR2 antag – blocks bursicon-induced cAMP signaling via Drosophila LGR2; HEK293 LGR2, CRE-luciferase, bursicon-stimulated, 4 h; inhibition, % at 9.99 µM; 380,000 tested, 0.35% active;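 active = drop in luminescence signal, shown as inhibition above about 50% in the replicate tests, limit read from the data, passing the limit was not always enough; inconclusive = probably only some replicates passing the limit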;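 note: agonist challenge used bursicon conditioned medium at about half maximal strength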
EWS-Fli inh – EWS/Fli transcriptional activity inhibition; A673 NR0B1-luciferase reporter, viability-normalised; inhibition, % at 12.6 µM; 350,000 tested, 0.67% active; AID 651661;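 active = mean inhibition of at least 50% after viability correction, with every replicate also passing that limit; inconclusive = mean reaches 50% but only one of two replicates passes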;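 note: firefly luciferase signal divided by Alamar Blue viability fluorescence both relative to DMSO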
FN deposition inh – fibronectin deposition inhibition; AH1F fibroblasts, Alexa488-fibronectin deposition fluorescence, overnight; 350,000 tested, 0.086% active; inhibition, % at 12.6 µM;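 active = mean inhibition across replicates of 30% or more, regardless of how many single replicates reach that level; inconclusive = mean under 30% yet at least half of replicates reach 30%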
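Test system: AH1F fibroblast monolayer depositing Alexa488-labelled fibronectin into matrix. Input: 10000 cells per well. Technique: fluorescence, ex 485 nm, em 525 nm. Buffer or medium: DMEM plus 2% serum, read in PBS. Timing: 1 h cell adhesion before compound, then overnight fibronectin incubation. Compound: single dose, pinned. Read-out basis: inhibition from reduced deposited-fibronectin fluorescence.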
Numbers stand for hits; n = inactive; u = inconclusive; x = no result shown. Rows were chosen to be rich in hits. Some 2.3% of all compounds tested hit in one or more screens of this group.

SMILES	XiGFP reactiv	TROY signal inh	TWEAK-Fn14 inh	LGR2 antag	EWS-Fli inh	FN deposition inh
CS(=O)(=O)N1CCN(c2ccc([N+](=O)[O-])c(NCc3ccccc3)c2)CC1	x	x	75.4	x	x	x
CCc1nnc(NC(=O)CSc2nnc(-c3ccc(S(=O)(=O)N4CCCC4)cc3)n2CC)s1	x	n	n	n	x	x
CCc1ccc(N(CC(=O)NC(C)(C)CC)C(=O)CCC(=O)Nc2nccs2)cc1	n	n	n	n	n	n
CC1=CC(C)(C)Nc2ccc(OC(=O)CN3C(=O)c4cccc5cccc(c45)C3=O)cc21	x	n	52	n	x	n
COc1cccc(CNc2nc3cc(-c4ccsc4)sc3c(=O)n2C)c1OC	n	n	82	n	n	x
O=C(COC(=O)Cc1n[nH]c(=O)c2ccccc12)Nc1ccc(Cl)cc1F	n	n	n	n	n	n
O=C(Nc1ccc2c(c1)[C@@H]1C[C@@H](CC(=O)N3CCCCC3)O[C@H](CO)[C@@H]1O2)c1cccnc1	n	x	x	n	n	n
Cc1c(Cc2ccccc2)sc(NC(=O)/C=C/c2cccc3ccccc23)c1C(N)=O	n	n	n	n	60	n
C[C@H](CO)N1C[C@H](C)[C@@H](CN(C)Cc2ccc3c(c2)OCO3)OCCCC[C@H](C)Oc2ccc(NC(=O)Cc3ccccc3)cc2C1=O	n	x	x	n	n	x
CCCNC(=O)[C@@]1(c2ccc([N+](=O)[O-])cc2)CC(=O)N(CC23CC4CC(CC(C4)C2)C3)[C@@H]1c1ccc(CO)cc1I	x	x	x	x	n	x
Nn1c(SCC(=O)Nc2ccc(S(N)(=O)=O)cc2)nnc1-c1ccco1	n	57	n	n	n	n
N#Cc1sc2nccc(Nc3ccccc3)c2c1N	n	n	80.1	x	n	n
CC(C)N1CCc2c(sc(NC(=O)c3ccc4ccccc4c3)c2C(N)=O)C1	99	n	n	n	x	x
Cc1ccc(-n2cnc3cc(NCc4cccs4)ccc32)cc1	x	n	n	x	x	n
N#C/C(=C\c1cccc([N+](=O)[O-])c1)c1nnc2n1CCCCC2	n	82.3	90.6	n	x	n
Cc1ccccc1CN(C)C1CCN(C)CC1	n	n	110	n	n	n
C[C@@H]1CC[C@]2(C(=O)O)CC[C@]3(C)C(=CCC4[C@]56CC[C@@](O)(OC5)C(C)(C)C6CC[C@]43C)C2[C@H]1C (stereo partly specified)	x	63	n	x	x	x
NC(=O)c1nsc(C(=O)N(Cc2ccco2)C(C(=O)NCC2CCCO2)c2ccc(O)cc2)c1N (stereo unspecified)	n	n	n	n	n	n
Cn1c(=N)n(CC(=O)c2ccc(Cl)c(Cl)c2)c2ccccc21	n	n	85.0	n	73.4	n
COc1cccc(-c2nn(C)c3sc(C(=O)N4CCN(c5ccccn5)CC4)cc23)c1	x	62	69	x	x	x
Cc1noc(C)c1NC(=O)N(C)C[C@H]1OCCCC[C@@H](C)Oc2ccc(N(C)C)cc2C(=O)N([C@H](C)CO)C[C@H]1C	n	x	x	n	n	x
CC(=O)N[C@@H]1CC[C@@H](CCNC(=O)C2CCCCC2)O[C@@H]1CO	n	x	x	n	n	x
CC(=O)N(C)C[C@H]1Oc2ncc(C#Cc3ccncc3)cc2C(=O)N([C@@H](C)CO)C[C@H]1C	n	x	x	n	n	n
COc1ccc(S(=O)(=O)Nc2ccc3c(c2)CC(=O)N([C@H](C)CO)C[C@H](C)[C@@H](CN(C)Cc2ccc(C(=O)Nc4ccccc4N)cc2)O3)cc1	n	x	x	n	n	n
CCCCCc1ccc(OCCCC[n+]2ccccc2)c(CCCCC)c1	x	n	50	x	x	x
SMILES	XiGFP reactiv	TROY signal inh	TWEAK-Fn14 inh	LGR2 antag	EWS-Fli inh	FN deposition inh
O=C(Nc1cccc(Cl)c1)Nc1ccnc(-c2cccnc2)n1	n	n	53	n	n	n
C[C@@H]1CN([C@@H](C)CO)C(=O)c2cc(NC(=O)Nc3ccccc3)ccc2O[C@@H](C)CCCCO[C@H]1CN(C)S(=O)(=O)c1cn(C)cn1	n	x	x	n	n	n
CC(C)NC(=O)N(C)C[C@@H]1OCCCC[C@@H](C)Oc2ccc(NC(=O)CCC(F)(F)F)cc2C(=O)N([C@H](C)CO)C[C@H]1C	n	x	x	n	x	n
Cc1ccc(C(=O)N/C(=C\c2ccc(-c3ccc(Br)cc3)o2)C(=O)NCCCN(C)C)cc1	n	n	n	u	51	n
C[C@@H]1CN(C)C(=O)Cc2cc(N(C)C)ccc2O[C@H]1CN(C)C	n	x	x	x	x	n
COC(=O)c1sccc1NC(=O)Nc1ccc(C)cc1	n	n	n	n	n	n
COc1ccc2c3c(n(C)c2c1)[C@H](CO)N(C(=O)C1CC1)CC31CCN(C)CC1	n	x	x	n	n	x
COCCc1nc2ccc(C(=O)N(C)Cc3cccc(-n4nc(C)cc4C)c3)cc2o1	n	60.4	n	n	n	n
Cc1cccc(C)c1NC(=O)CN(C)C(=O)C1CCN(c2ncnc3sc(C)c(C)c23)CC1	n	n	n	n	n	n
CCC(=O)N1CCCCN2[C@H](CO)[C@H](c3ccc(C#Cc4ccccc4)cc3)[C@@H]2C1	n	x	x	n	n	x
CCC(=O)N1CC(=O)N2[C@@H](CO)[C@H](c3ccc(C#Cc4cccnc4)cc3)[C@@H]2C1	n	x	x	n	n	x
COc1cc(-c2csc(N3CCOCC3)n2)cc(OC)c1OC	x	n	n	n	x	x
CCCc1cc(-c2[nH]ncc2-c2ccc(C(=O)OCC)o2)c(O)cc1O	x	n	59	n	x	x
C[C@H]1CN([C@@H](C)CO)C(=O)Cc2cc(NS(=O)(=O)c3ccccc3)ccc2O[C@@H]1CN(C)CC1CC1	n	x	x	n	n	x
O=C(NNC(=S)NC1CCCCC1)c1sc2ccccc2c1Cl	n	76	n	n	n	n
COCCNC(=O)c1ccc(-c2cn[nH]c2)c2ccoc12	n	n	n	n	n	n
CC(OC(=O)c1ccc(S(C)(=O)=O)c([N+](=O)[O-])c1)C(=O)NC1C2CC3CC(C2)CC1C3 (stereo unspecified)	n	n	102	n	n	x
Cc1nn(-c2ccccc2)c(C)c1-c1nnc(-c2c(C)nn(-c3ccccc3)c2C)o1	n	50.1	n	n	n	n
COc1ccc(S(=O)(=O)Nc2ccc3c(c2)C(=O)N([C@H](C)CO)C[C@@H](C)[C@H](CN(C)C)OCCCC[C@@H](C)O3)cc1	n	x	x	n	x	n
O=C(Nc1ccccc1Br)C1CC(=O)N(c2ccc3c(c2)OCCO3)C1 (stereo unspecified)	n	n	n	n	n	n
O=c1oc(-c2ccccc2)cc(Cl)c1Cl	n	n	n	n	59.3	n
